Legend:
[1] = test system: Mycobacterium tuberculosis; test: Antimycobacterial activity against Mycobacterium tuberculosis H37Rv by agar dilution method; format: functional
Summary of the method: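 Agar dilution on Middlebrook 7H11 agar supplemented with OADC, following the NCCLS approach, using log-phase M. tuberculosis cultures. Run in triplicate. MIC was taken as the lowest concentration giving complete inhibition of growth.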

[2] = test system: HepG2; test: Cytotoxicity against human HepG2 cells at 20 to 25 uM after 48 hrs by MTT assay; format: cell-based; conditions: hepg2, 48 h
Summary of the method: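 HepG2 cells were seeded at 2500/well and grown 24 h, then exposed to compound for 48 h. MTT (20 µL of a 5 mg/mL stock) was added for 2.5 h at 37 °C, and OD was read at 570 nm. Results are reported as % inhibition at a single concentration.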

[3] = Volume of distribution in Wistar rat at 10 mg/kg, iv administered as single bolus dose; format: ADME, organism-based; set-up: dose 10 mg/kg, route intravenous; conditions: in vivo
Summary of the method: (§1)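 Male Wistar rats given a single iv bolus of 10 mg/kg in 20% propylene glycol, 10% cremophor ELP and 20% N-methylpyrrolidone in normal saline. Plasma was assayed by reverse-phase HPLC with PDA detection. Parameters came from plasma concentration–time data by non-compartmental analysis.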

[4] = Elimination rate constant in Wistar rat at 10 mg/kg, iv administered as single bolus dose; format: ADME, organism-based; set-up: dose 10 mg/kg, route intravenous; conditions: in vivo; summary of the method: as §1
[5] = Cmax in Wistar rat at 10 mg/kg, iv administered as single bolus dose; format: ADME, organism-based; set-up: dose 10 mg/kg, route intravenous; conditions: in vivo; summary of the method: as §1
[6] = test system: Rattus norvegicus; test: AUC (0 to t) in Wistar rat at 10 mg/kg, iv administered as single bolus dose; format: ADME, organism-based, Plasma; set-up: dose 10 mg/kg, route intravenous; conditions: in vivo; summary of the method: as §1
[7] = test system: Rattus norvegicus; test: AUC (0 to t) in Wistar rat at 50 mg/kg, po administered as single dose; format: ADME, organism-based, Plasma; set-up: dose 50 mg/kg, route oral; conditions: in vivo
Summary of the method: (§2)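 Male Wistar rats got a single oral dose of 50 mg/kg as a suspension in 0.25% sodium CMC with Tween 80. Plasma was measured by reverse-phase HPLC with PDA detection and analysed non-compartmentally. AUC covered 10 h. Bioavailability was derived against a separate 10 mg/kg iv bolus dose in the same vehicle system as the iv study.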

[8] = Cmax in Wistar rat at 50 mg/kg, po administered as single dose; format: ADME, organism-based; set-up: dose 50 mg/kg, route oral; conditions: in vivo; summary of the method: as §2
[9] = test system: Rattus norvegicus; test: Oral bioavailability in Wistar rat at 50 mg/kg administered as single dose; format: ADME, organism-based; conditions: in vivo; summary of the method: as §2
[10] = Tmax in Wistar rat at 50 mg/kg, po administered as single dose; format: ADME, organism-based; set-up: dose 50 mg/kg, route oral; conditions: in vivo; summary of the method: as §2
[11] = Plasma clearance in Wistar rat at 10 mg/kg, iv administered as single bolus dose; format: ADME, organism-based; set-up: dose 10 mg/kg, route intravenous; summary of the method: as §1

O=C(NN1C(=O)CCSC1c1cccc([N+](=O)[O-])c1)c1ccncc1 (centres undefined)
MIC [1]: 0.56 µM
Activity [2]: 28.6%

O=C(NN1C(=O)CCSC1c1ccc([N+](=O)[O-])cc1)c1ccncc1 (centres undefined)
MIC [1]: 1.11 µM
Activity [2]: 32%

O=C(NN1C(=O)CCSC1c1ccccc1Cl)c1ccncc1 (centres undefined)
MIC [1]: 1.15 µM
Activity [2]: 20.6%

O=C(NN1C(=O)CCSC1c1ccc(Cl)cc1)c1ccncc1 (centres undefined)
MIC [1]: 0.575 µM
Activity [2]: 26.8%

O=C(NN1C(=O)CCSC1c1ccccc1Br)c1ccncc1 (centres undefined)
MIC [1]: 0.25 µM
Activity [2]: 22.2%

O=C(NN1C(=O)CCSC1c1ccc(Br)cc1)c1ccncc1 (centres undefined)
MIC [1]: 0.5 µM
Activity [2]: 18.4%

O=C(NN1C(=O)CCSC1c1ccccc1F)c1ccncc1 (centres undefined)
MIC [1]: 0.6 µM
Activity [2]: 18.6%

O=C(NN1C(=O)CCSC1c1cccc(F)c1)c1ccncc1 (centres undefined)
MIC [1]: 0.6 µM
Activity [2]: 16.4%

O=C(NN1C(=O)CCSC1c1ccc(F)cc1)c1ccncc1 (centres undefined)
MIC [1]: 0.3 µM
Activity [2]: 18.6%

O=C(NN1C(=O)CCSC1c1ccccc1C(F)(F)F)c1ccncc1 (centres undefined)
MIC [1]: 0.52 µM
Activity [2]: 24.2%

O=C(NN1C(=O)CCSC1c1cccc(C(F)(F)F)c1)c1ccncc1 (centres undefined)
MIC [1]: 0.52 µM
Activity [2]: 26.4%

O=C(NN1C(=O)CCSC1c1ccc(C(F)(F)F)cc1)c1ccncc1 (centres undefined)
MIC [1]: 0.13 µM
Activity [2]: 20.6%

O=C(NN1C(=O)CCSC1Cc1ccco1)c1ccncc1 (centres undefined)
MIC [1]: 41.2 µM
Activity [2]: 18.6%

O=C(NN1C(=O)CCSC1Cc1ccc([N+](=O)[O-])o1)c1ccncc1 (centres undefined)
MIC [1]: 4.48 µM
Activity [2]: 38.6%

O=C(c1ccncc1)N1N=CCC1(O)C(F)(F)F (centres undefined)
MIC [1]: 0.77 µM

C/C(=N\NC(=O)c1ccncc1)c1ccc(NC(=S)Nc2ccc(F)cc2)cc1
MIC [1]: 0.45 µM

O=C(NNCc1ccccc1)c1ccncc1
MIC [1]: 0.2 µg/mL

O=C(NN=C1CCCCC1)c1ccncc1
MIC [1]: 0.0004 µM

NNC(=O)c1ccncc1 [ISONIAZID]
Vd [3]: 0.026 L
k el [4]: 6.67e-05 s⁻¹
Cmax [5]: 298 µg/mL
AUCt [6]: 684 µg·h/mL
AUCt [7]: 197.09 µg·h/mL
Cmax [8]: 52.3 µg/mL
MIC [1]: 0.36 µM
Activity [2]: 10%
F [9]: 17.36%
Tmax [10]: 2 h
clearance [11]: 0.21 mL/min/kg

Cc1c(CN2CCN(c3cccc(C(F)(F)F)c3)CC2)cc(-c2ccccc2)n1NC(=O)c1ccncc1 [SUDOTERB]
MIC [1]: 0.25 µg/mL
